Measurements reported in ChEMBL document CHEMBL1158464, “Structure-activity relationships and cancer-cell selective toxicity of novel inhibitors of glioma-associated oncogene homologue 1 (Gli1) mediated transcription” (J Med Chem, 2009).
Calls of active or inactive are those of the source. The calls are words filed in the database; no cut-off is given here.

Experiments:
SJRH30 = experiment: Cytotoxicity against human Rh30 cells at 40 uM/well after 68 hrs by alamar blue assay; format: functional, cell-based
Method in brief: (§1)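 Cells plated in appropriate medium 24 h before compound. A 10 mM DMSO stock was diluted in EMEM to 160 µM (4×) and added in triplicate to a final 40 µM. Incubated 68 h at 37 °C, then Alamar Blue for 4 h at 37 °C. Fluorescence read at ex 510/em 590 nm. Viability taken relative to DMSO control wells.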

MDA-MB-231 = experiment: Cytotoxicity against human MDA-MB-231 cells at 40 uM/well after 68 hrs by alamar blue assay; format: functional, cell-based; method in brief: as §1
Daoy = experiment: Cytotoxicity against human DaOY cells at 40 uM/well after 68 hrs by alamar blue assay; format: functional, cell-based; method in brief: as §1
DU-145 = experiment: Cytotoxicity against human DU145 cells at 40 uM/well after 68 hrs by alamar blue assay; format: functional, cell-based; method in brief: as §1
Raji = experiment: Cytotoxicity against human Raji cells at 40 uM/well after 68 hrs by alamar blue assay; format: functional, cell-based; method in brief: as §1
HepG2 = experiment: Cytotoxicity against human HepG2 cells at 40 uM/well after 68 hrs by alamar blue assay; format: functional, cell-based; method in brief: as §1
LN-229 = experiment: Cytotoxicity against human LN229 cells at 40 uM/well after 68 hrs by alamar blue assay; format: functional, cell-based; method in brief: as §1
BJ = experiment: Cytotoxicity against human TERT-immortalized human BJ cells at 40 uM/well after 68 hrs by alamar blue assay; format: cell-based; method in brief: as §1
[1] = biological target: T1, Zinc finger protein GLI1 (Homo sapiens) (UniProt P08151); experiment: Inhibition of exogenously transfected human Gli1-mediated transcriptional activity in mouse C3H10T1/2 cells at 20 uM after 24 hrs by luciferase reporter gene assay; format: cell-based; details: C3H 10T1/2
T1 sequence (whole entry): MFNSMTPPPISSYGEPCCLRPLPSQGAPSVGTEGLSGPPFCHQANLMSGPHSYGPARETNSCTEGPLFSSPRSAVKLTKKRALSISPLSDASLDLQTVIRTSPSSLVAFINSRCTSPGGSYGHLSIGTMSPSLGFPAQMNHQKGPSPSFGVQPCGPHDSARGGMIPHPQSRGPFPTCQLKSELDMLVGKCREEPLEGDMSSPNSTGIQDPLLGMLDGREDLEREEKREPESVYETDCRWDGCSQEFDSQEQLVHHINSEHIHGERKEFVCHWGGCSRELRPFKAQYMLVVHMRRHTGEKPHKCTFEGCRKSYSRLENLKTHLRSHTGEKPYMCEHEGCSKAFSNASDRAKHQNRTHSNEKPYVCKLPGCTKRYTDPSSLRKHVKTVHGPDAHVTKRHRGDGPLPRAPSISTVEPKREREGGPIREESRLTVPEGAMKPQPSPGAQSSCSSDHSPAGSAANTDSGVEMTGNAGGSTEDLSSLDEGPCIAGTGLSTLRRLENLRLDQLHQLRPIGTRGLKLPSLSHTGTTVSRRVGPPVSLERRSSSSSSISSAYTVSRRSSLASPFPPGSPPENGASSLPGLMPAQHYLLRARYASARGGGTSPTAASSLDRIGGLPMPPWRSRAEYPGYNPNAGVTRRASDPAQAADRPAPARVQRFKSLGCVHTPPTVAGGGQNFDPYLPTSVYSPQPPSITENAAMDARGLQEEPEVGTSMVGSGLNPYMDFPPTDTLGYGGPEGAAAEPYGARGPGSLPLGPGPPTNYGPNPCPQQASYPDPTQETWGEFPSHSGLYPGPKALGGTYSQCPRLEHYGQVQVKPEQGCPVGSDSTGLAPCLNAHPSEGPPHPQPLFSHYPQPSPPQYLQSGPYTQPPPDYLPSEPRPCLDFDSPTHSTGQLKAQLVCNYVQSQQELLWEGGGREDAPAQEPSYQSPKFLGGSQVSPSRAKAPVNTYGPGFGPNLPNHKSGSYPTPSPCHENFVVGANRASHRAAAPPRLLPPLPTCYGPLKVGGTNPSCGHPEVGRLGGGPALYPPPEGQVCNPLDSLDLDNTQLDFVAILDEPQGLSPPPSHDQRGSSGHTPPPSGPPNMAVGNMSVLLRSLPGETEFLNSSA
Method in brief: (§2)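 They were replated 18 h later, given compound or DMSO 6 h after plating, and exposed for 24 h at 37 °C, 5% CO2. Lysate was read by dual luciferase as firefly/Renilla, triplicate, DMSO = 0%. IC50 came from curve fitting.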

[2] = biological target: T1, Zinc finger protein GLI1 (Homo sapiens); experiment: Inhibition of exogenously transfected human Gli1-mediated transcriptional activity in mouse C3H10T1/2 cells at 40 uM after 24 hrs by luciferase reporter gene assay; format: cell-based; details: C3H 10T1/2; method in brief: as §2

| SMILES | Activity (SJRH30) | Activity (MDA-MB-231) | Activity (Daoy) | Activity (DU-145) | Activity (Raji) | Activity (HepG2) | Activity (LN-229) | Activity (BJ) | inhibition [1] | inhibition [2] |
| --- | --- | --- | --- | --- | --- | --- | --- | --- | --- | --- |
| O=C(Cc1ccccc1Oc1ccccc1)NCCc1ccc(O)cc1 | Active | Active | Active | Active | Active | inactive | inactive | Non-toxic |  |  |
| COc1ccc2c(c1)c(CC(=O)NCCc1ccc(O)cc1)c(C)n2C(=O)c1ccc(Cl)cc1 | Active | Active | Active | Active | Active | inactive | inactive | Non-toxic | Active | Active |
| COc1ccc2[nH]cc(CC(=O)NCCc3ccc(O)cc3)c2c1 | Active | Active | Active | Active | Active | inactive | inactive | Non-toxic |  |  |
| C[C@H](C(=O)NCc1ccc(O)cc1)c1cccc(C(=O)c2ccccc2)c1 | Active | Active | Active | Active | Active | inactive | inactive | Non-toxic | Active | Active |
| COc1ccc(CCNC(=O)[C@@H](C)c2cccc(C(=O)c3ccccc3)c2)cc1 | Active | Active | Active | Active | Active | inactive | inactive | Non-toxic | Active | Active |
| C[C@H](C(=O)Nc1ccc(O)cc1)c1cccc(C(=O)c2ccccc2)c1 | Active | Active | Active | Active | Active | inactive | inactive | Non-toxic | Active | Active |
| C[C@H](COC(=O)NCCc1ccc(O)cc1)c1cccc(C(=O)c2ccccc2)c1 | Active | Active | Active | Active | Active | inactive | inactive | Non-toxic | Active | Active |
| C[C@H](COC(=O)Nc1ccc(O)cc1)c1cccc(C(=O)c2ccccc2)c1 | Active | Active | Active | Active | Active | inactive | inactive | Non-toxic | Active | Active |
| COc1ccc2cc([C@@H](C)C(=O)NCCc3ccc(O)cc3)ccc2c1 | Active | Active | Active | Active | Active | inactive | inactive | Non-toxic |  |  |
| C[C@H](CNC(=O)c1ccc(O)cc1)c1cccc(C(=O)c2ccccc2)c1 | Active | Active | Active | Active | Active | inactive | inactive | Non-toxic | Active | Active |
| COc1ccc(CCNC(=O)[C@@H](C)c2cccc(C(=O)c3ccccc3)c2)cc1O | Active | Active | Active | Active | Active | inactive | inactive | Non-toxic | Active | Active |
| COc1cc(CCNC(=O)[C@@H](C)c2cccc(C(=O)c3ccccc3)c2)ccc1O | Active | Active | Active | Active | Active | inactive | inactive | Non-toxic | Active | Active |
| COc1ccc(COC[C@@H](C)c2cccc(C(=O)c3ccccc3)c2)cc1 | Active | Active | Active | Active | Active | inactive | inactive | Non-toxic | inactive | inactive |
| CC(C)Cc1ccc(C(C)C(=O)NCCc2ccc(O)cc2)cc1 (stereo unspecified) | Active | Active | Active | Active | Active | inactive | inactive | Non-toxic |  |  |
| O=C(Cc1cccc(Oc2ccccc2)c1)NCCc1ccc(O)cc1 | Active | Active | Active | Active | Active | inactive | inactive | Non-toxic |  |  |
| C[C@H](C(=O)NCCc1ccccc1O)c1cccc(C(=O)c2ccccc2)c1 | Active | Active | Active | Active | Active | inactive | inactive | Non-toxic | Active |  |
| CC(C(=O)NCCc1ccc(O)cc1)c1cccc(C(=O)c2ccccc2)c1 (racemic) | Active | Active | Active | Active | Active | inactive | inactive | Non-toxic |  |  |
| C[C@H](C(=O)NCCc1ccc(O)cc1)c1cccc(C(O)c2ccccc2)c1 (stereo partly specified) | Active | Active | Active | Active | Active | inactive | inactive | Non-toxic |  |  |
| C[C@H](C(=O)NCCc1ccc(O)cc1)c1cccc(Cc2ccccc2)c1 | Active | Active | Active | Active | Active | inactive | inactive | Non-toxic |  |  |
| O=C(Cc1ccc(Oc2ccccc2)cc1)NCCc1ccc(O)cc1 | Active | Active | Active | Active | Active | inactive | inactive | Non-toxic |  |  |
